# Shown are actives, neighbours in structure and some others; about 2.5% of the full set was active somewhere.
# TCR-CD3 inh: human TCR-CD3 binding inhibition. TAMRA-labeled TCR probe fluorescence, biochemical. inhibition, % at 9.4 µM. 0.37% of 360,000 active; in the data active means inhibition above about 19%;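 further: recombinant mutant TCR 2C K166C tagged with TAMRA read by polarization; 0% = receptor in buffer alone and 100% = receptor with positive control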
# rCAG binder: r(CAG) repeat RNA binding | TO-PRO-1 dye displacement fluorescence | inhibition, % at 3 µM | 1.3% of 370,000 active | AID 651821;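 active means inhibition above the plate cutoff, the mean of all test compounds on that plate plus 3 SD, cut at about 35% in these data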;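 further: 0% = DMSO alone and 100% = 100 µM mitoxantrone as full dye displacement; higher means more dye released from RNA so lower well fluorescence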
# SIAE primary: human SIAE inhibition, primary screen. inhibition, % at 9.66 µM. SIAE FP-Rh probe binding, fluorescence polarization. 0.69% of 370,000 active;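 active means inhibition above a cutoff: mean of compounds within the control limits plus 3 SD of those, cut at about 17% in these data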;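 further: 0% = plate median of compound wells and 100% = probe without SIAE protein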
# Target sequence (Q9HAT2 whole entry, looked up): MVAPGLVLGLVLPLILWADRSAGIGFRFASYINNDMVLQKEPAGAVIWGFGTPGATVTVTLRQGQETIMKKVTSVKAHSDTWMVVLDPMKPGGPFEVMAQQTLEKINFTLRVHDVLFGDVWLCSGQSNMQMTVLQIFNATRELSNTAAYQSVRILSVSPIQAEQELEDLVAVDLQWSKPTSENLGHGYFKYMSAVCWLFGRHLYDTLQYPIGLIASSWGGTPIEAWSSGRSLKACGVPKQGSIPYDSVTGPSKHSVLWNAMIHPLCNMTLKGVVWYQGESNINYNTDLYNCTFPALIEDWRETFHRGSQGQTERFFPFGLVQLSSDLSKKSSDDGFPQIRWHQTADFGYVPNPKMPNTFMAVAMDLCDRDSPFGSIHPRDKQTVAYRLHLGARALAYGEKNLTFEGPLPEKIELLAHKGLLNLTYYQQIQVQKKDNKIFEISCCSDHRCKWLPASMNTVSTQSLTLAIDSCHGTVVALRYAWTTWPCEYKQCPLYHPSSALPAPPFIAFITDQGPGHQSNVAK
# mABHD4 FP: ABHD4 (mouse) inhibition, primary FP screen | Q8VD66 | purified mABHD4, FP-Rh probe fluorescence polarization | inhibition, % at 8.92 µM | 0.54% of 370,000 active;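 active means inhibition exceeding the mean over every tested compound plus 3 SD, cut at about 30% in these data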;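 further: 0% = plate median of compound wells and 100% = S159A mutant with DMSO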
#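 System: mouse ABHD4 enzyme, wild type / Medium: HEPES pH 7.0, NaCl, Pluronic buffer / Reagent: FP-Rh activity-based fluorescent probe / Control set: S159A mutant high control, sample median low control / Detection: fluorescence polarization with parallel and perpendicular emission, 525/598 nm / Schedule: 45 min + 60 min at 25 °C / Compound dosing: 8.92 µM, single dose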
# HTRA1 inhibitor: HTRA1 (human) protease inhibition; 0.5% of 340,000 active; recombinant HTRA1, FP-rhodamine activity-based probe, fluorescence polarization; AID 504803; Q92743; inhibition, % at 5.96 µM; in the data active means inhibition above about 36%;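 further: 0% = enzyme with DMSO and 100% = wells lacking enzyme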
# rCAG bind conf: r(CAG) RNA repeat binding, confirmation | shares compounds with rCAG binder | TO-PRO-1 dye displacement fluorescence | inhibition, % at 3 µM | 70% of 4,300 active | AID 652065;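 active means inhibition above a per-plate cutoff, the mean inhibition of sample wells plus 3 SD, cut at about 35% in these data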;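 further: loss of TO-PRO-1 fluorescence as compound displaces dye from 1x1 AA loop RNA; 0% = DMSO only wells and 100% = 100 µM mitoxantrone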
# DNA CAG counter: counter-screen for rCAG RNA binders: DNA CAG dye complex inhibitors. shares compounds with rCAG binder. d(CAG) DNA oligo TO-PRO-1 dye displacement, fluorescence. inhibition, % at 3 µM. 94% of 4,300 active;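 active means inhibition above its plate's cutoff, the mean test-well inhibition plus 3 SD, cut at about 4.8% in these data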;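 further: 0% = DNA dye mix with DMSO and 100% = 100 µM mitoxantrone; hits displace the dye from DNA and so lower well fluorescence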
# DNA CAG DR: DNA CAG dye complex inhibition, dose response counter-screen; shares compounds with rCAG binder; DNA CAG/GTC duplex TO-PRO-1 dye displacement fluorescence; IC50, µM; 20% of 250 active; in the data active means IC50 below about 10 µM
# Numbers without * were called inactive; i = inactive; nt = not tested or not shown.
SMILES,TCR-CD3 inh,rCAG binder,SIAE primary,mABHD4 FP,HTRA1 inhibitor,rCAG bind conf,DNA CAG counter,others
COc1ccc(NC(=O)CN(c2ccc(OC)c(Cl)c2)S(=O)(=O)c2ccccc2)c(OC)c1,1.6,6.2,-5.5,-12.9,-23.6,nt,nt,
Cc1ccccc1N(C)S(=O)(=O)c1nnc(NC(=O)c2ccccc2F)s1,-1.0,8.6,7.7,2.5,-10.2,nt,nt,
COc1cc(/C=C/C(=O)OCC(=O)NC(=O)NC2CCCCC2C)ccc1OC(F)F (stereo unspecified),-3.7,-0.6,-10.3,-8.2,1.3,nt,nt,
CC1=NN(c2ccc(Cl)c(C(=O)O)c2)C(=O)C1,3.3,14.6,1.5,15.6,8.8,nt,nt,
CC1(C(=O)NS(=O)(=O)c2ccc(Cl)cc2)CCN1C(=O)CCc1ccc(Cl)cc1Cl (stereo unspecified),-1.9,52.5*,2.5,-5.8,nt,49.4*,12.5*,
O=C(CC1S/C(=N/N=C/c2c[nH]c3ccccc23)NC1=O)Nc1ccccc1 (stereo unspecified),-4.6,59.6*,-7.6,-11.1,-2.7,44.6*,15.2*,
CN1C(=O)NC(c2ccccc2)C2=C1CN(c1cccc(C(F)(F)F)c1)C2=O (stereo unspecified),3.5,48.7*,-7.9,-9.7,-21.8,2.9,-0.1,
O=C(O)COc1ccccc1/C=N/NC(=O)c1cc(-c2ccc(Cl)cc2)nc2ccccc12,7.9,79.1*,-11.0,-25.7,-29.6,72.4*,33.2*,DNA CAG DR=i
N#C/C(=C\c1c[nH]c2ccccc12)C(=O)NC1CC1,7.7,53.8*,-3.4,3.5,-1.0,1.2,1.0,
O=C(O)c1cc(NC(=S)NC(=O)C(c2ccccc2)c2ccccc2)ccc1Cl,-2.9,41.1*,-1.9,18.2,-11.2,29.5,6.9*,
CCc1cc2c(=O)c(-c3nc4ccccc4n3C)c(C)oc2c(CN2CCOCC2)c1O,-1.8,0.9,-3.3,-9.3,2.6,nt,nt,
CCCC[C@@H]1C=C(C(=O)O)[C@H](c2ccc3c(c2)OCO3)N1S(=O)(=O)c1ccc(C)cc1,-0.5,45.0*,-3.8,6.2,3.7,39.0*,11.0*,
Cc1ccc([C@@H]2CC=C(C(=O)O)[C@H](c3ccc(Br)cc3)N2S(=O)(=O)c2ccc(C)cc2)cc1,3.9,82.3*,-2.0,-2.8,-0.4,83.8*,49.8*,
CCOc1ccc2c(C)nc(NC3=NC(C)(C)C=C(C)N3)nc2c1,7.5,23.8,-1.1,-0.5,-15.0,nt,nt,
CCc1ccc([C@@H]2CC=C(C(=O)O)[C@H](c3ccccc3)N2S(=O)(=O)c2ccc(C)cc2)cc1,6.5,76.2*,-0.3,-3.4,-20.7,66.9*,27.4*,
CC(C)(C)/C(COc1ccccc1[N+](=O)[O-])=N/O,-5.0,-2.0,9.3,-6.4,-10.6,nt,nt,
Nc1ccn([C@@H]2O[C@H](C(=O)N[C@H](Cc3ccccc3)C(=O)N3CCN(C(=O)N4CCOCC4)CC3)[C@@H](O)[C@H]2O)c(=O)n1,6.4,2.3,10.3,2.1,nt,nt,nt,
Cc1oc(-c2cccc(Cl)c2)nc1CS(=O)(=O)CC(=O)NCCN1CCOCC1,4.6,0.8,3.1,-0.9,0.2,nt,nt,
COc1ccc(/C=C2\SC(=S)N(NS(=O)(=O)c3ccccc3)C2=O)c(OC)c1,-6.5,38.9*,-1.0,1.0,-11.5,73.5*,33.9*,DNA CAG DR=i
O=C(O)c1cccc(CSc2nc(-c3ccccc3)cc(C(F)(F)F)n2)c1,-0.9,62.4*,8.4,-28.4,-36.7,48.2*,13.7*,
CCCc1sc(N2CCCC(C(N)=O)C2)nc1-c1ccccc1 (stereo unspecified),-2.2,0.9,-2.1,-3.3,4.1,nt,nt,
c1coc(-c2nnc3sc(Cc4cccs4)nn23)c1,7.9,35.6*,-2.9,19.4,15.2,8.9,5.2*,
Cc1ccc(S(=O)(=O)N2[C@@H](c3ccc(Br)cc3)C(C(=O)O)=CC[C@H]2c2ccc(C(C)C)cc2)cc1,5.6,9.8,-1.7,-5.4,-139.2,nt,nt,
Cc1nn(-c2ccccc2)c2sc(-c3n[nH]c(=S)o3)cc12,4.8,65.2*,-18.6,13.4,-2.5,32.1,8.0*,
Cc1c(Cc2ccccc2)c(=O)oc2c(C)c(OC(C)C(=O)N[C@@H](Cc3ccccc3)C(=O)O)ccc12 (stereo partly specified),1.6,48.2*,-3.6,-8.6,-56.4,61.3*,22.5*,
SMILES,TCR-CD3 inh,rCAG binder,SIAE primary,mABHD4 FP,HTRA1 inhibitor,rCAG bind conf,DNA CAG counter,others
COC(=O)c1cccc2c1NC(=O)C2=O,-1.8,1.7,1.0,1.0,4.5,nt,nt,
CCSc1nnc(NC(=O)CSC2=NN3CCCC(=O)N=C3S2)s1,4.2,-1.1,-3.3,3.1,1.4,nt,nt,
CCOC(=O)[C@]12CCCC=C1N(Cc1cccc3ccccc13)C(=O)[C@H](CC(=O)NCc1cccc3ccccc13)C2,4.6,9.8,-8.8,-24.0,nt,nt,nt,
COC(=O)c1cccc(CSc2nc3ccccc3[nH]2)c1,-5.0,-2.6,-3.3,-5.5,-9.6,nt,nt,
Cc1ccc([C@@H]2CC=C(C(=O)O)[C@H](c3ccc(F)cc3)N2S(=O)(=O)c2ccc(C)cc2)cc1,5.1,54.3*,-5.8,5.1,-18.6,61.4*,24.1*,
O=C(Nc1ccc(S(=O)(=O)N2CCOCC2)cc1)c1ccc2c(c1)S(=O)(=O)c1ccccc1C2=O,0.3,0.0,-13.5,0.2,0.1,nt,nt,
COc1ccc(-c2sc(C(=O)c3ccc(Cl)cc3Cl)cc2CC(=O)O)cc1,-5.4,54.5*,-10.5,-20.4,-24.1,56.4*,16.9*,
COc1cccc(N2CC(NC(=O)c3cccc4ccccc34)CC2=O)c1 (stereo unspecified),-1.5,-3.4,2.7,1.1,-2.8,nt,nt,
Cc1ccc(/C(O)=C/C(=O)C(=O)NNC(=O)C(O)(c2ccccc2)c2ccccc2)cc1,2.1,45.7*,-7.5,1.8,22.1,29.3,12.5*,
CCC(CC)C1=NN2C(=N)/C(=C/c3ccc(OC(=O)c4ccco4)cc3)C(=O)N=C2S1,0.2,42.2*,-0.2,0.7,-3.7,46.4*,12.0*,
CCc1ccc(OC(C)C(=O)Nc2ccc(S(=O)(=O)Nc3nccs3)cc2)cc1 (stereo unspecified),6.3,51.6*,2.7,22.2,-6.8,38.7*,14.1*,
Cc1ccc(NC(=O)c2cc3c(s2)CCCC3)cc1S(=O)(=O)Nc1ccccc1Cl,10.7,47.4*,-126.5,-95.1,-87.7,38.3*,12.7*,
COc1cc(NS(=O)(=O)c2ccc(NC(=S)NC(=O)COc3ccccc3OC)cc2)nc(OC)n1,3.7,43.9*,0.2,-1.8,-4.7,58.7*,23.7*,
C/C(=C\C#N)n1nc(C)cc1N,-1.5,-1.3,2.3,8.2,6.1,nt,nt,
CCOc1ccc2nc(SCC(=O)Nc3ccc4c(c3)OCO4)sc2c1,-1.4,6.9,3.4,-3.0,-2.6,nt,nt,
COc1cc(NS(=O)(=O)c2ccc(NC(=O)COc3ccccc3C)cc2)nc(OC)n1,-0.1,44.9*,-5.6,8.1,-3.2,32.5,12.8*,
O=C(OCc1cn([C@H]2CN(CC3CCCCC3)[C@@H](c3ccc(Cl)cc3)C[C@@H]2O)nn1)c1ccccc1,-4.4,5.4,-7.2,2.7,-104.1,nt,nt,
CCc1cc(=O)oc2cc(C)c(CN3CCCC3)c(O)c12,7.7,35.6*,1.8,11.5,-3.3,30.7,13.0*,
